Results published in ChEMBL document CHEMBL1122545, “N2-(4-Substituted-2,6-dichlorophenyl)-N1,N1-dimethylformamidines as antihypertensive and diuretic agents” (J Med Chem, 1984).

Legend:
[1] = Diuretic activity was determined expressed as Na+(sodium) excreted in milli equivalents was reported for a duration of 5 hours after administration of a dose of 100 mg/Kg; format: ADME, Urine; conditions: in vivo
Outline: (§1)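 Male SH rats (Okamoto strain), 16 weeks old, dosed orally by gavage with compound dispersed in 3% starch in normal saline at 2 mL/kg. Oral normal saline load, then individual metabolism cages; 0-5 h urine collected, Na+ and K+ measured by flame photometry. Rats redosed at 24 h without the saline load. MABP and HR taken by femoral arterial puncture under local anesthetic 4 h after the second dose.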

[2] = (§2) Diuretic activity was determined expressed as volume of urine excreted in mL was reported at a dose of 100 mg/Kg; format: ADME; conditions: in vivo; outline: as §1
Rattus norvegicus [3] = assay: Antihypertensive activity in SH rats, and mean arterial blood pressure was reported at a dose of 100 mg/Kg; format: functional, Artery; outline: as §1
Rattus norvegicus [4] = assay: Diuretic activity was determined in SH rats expressed as K(+) (potassium) excreted in milli equivalents was reported for a duration of 5 hours after administration of a dose of 100 mg/Kg.; format: ADME, organism-based, Urine; conditions: in vivo; outline: as §1
Rattus norvegicus [5] = assay: Antihypertensive activity determined as heart rate in SH rats, was reported at a dose of 100 mg/Kg; format: functional; outline: as §1
Rattus norvegicus [6] = assay: Diuretic activity was determined in SH rats expressed as K(+) (potassium) excreted in milli equivalents was reported for a duration of 5 hours after administration of a dose of 100 mg/Kg; format: ADME, organism-based, Urine; conditions: in vivo; outline: as §1
Rattus norvegicus [7] = assay: Antihypertensive activity determined as heart rate in SH rats, was reported at a dose of 25 mg/Kg; format: functional; outline: as §1
Rattus norvegicus [8] = assay: Antihypertensive activity in SH rats, and mean arterial blood pressure was reported at a dose of 25 mg/Kg; format: functional, Artery; outline: as §1
[9] = Diuretic activity was determined expressed as Na+(sodium) excreted in milli equivalents was reported for a duration of 5 hours after administration of a dose of 25 mg/Kg; format: ADME, Urine; conditions: in vivo; outline: as §1
[10] = Diuretic activity was determined expressed as volume of urine excreted in mL was reported at a dose of 25 mg/Kg; format: ADME; conditions: in vivo; outline: as §1
Rattus norvegicus [11] = assay: Diuretic activity was determined in SH rats expressed as K(+) (potassium) excreted in milli equivalents was reported for a duration of 5 hours after administration of a dose of 25 mg/Kg.; format: ADME, organism-based, Urine; conditions: in vivo; outline: as §1
Rattus norvegicus [12] = assay: as §2; format: ADME, organism-based; conditions: in vivo; outline: as §1
Rattus norvegicus [13] = assay: Diuretic activity was determined in SH rats expressed as K(+) (potassium) excreted in milli euivalents was reported for a duration of 5 hours after administration of a dose of 100 mg/Kg.; conditions: in vivo

Row | Diuretic activity [1] [m equiv] | Diuretic activity [2] [mL] | Diuretic activity (Rattus norvegicus [4]) [m equiv] | Diuretic activity (Rattus norvegicus [6]) [m equiv] | Diuretic activity [9] [m equiv] | Diuretic activity [10] [mL] | Diuretic activity (Rattus norvegicus [11]) [m equiv] | Diuretic activity (Rattus norvegicus [12]) [mL] | Diuretic activity (Rattus norvegicus [13]) [m equiv] | SMILES | MABP (Rattus norvegicus [3]) [mmHg] | HR (Rattus norvegicus [5]) [beats min-1] | HR (Rattus norvegicus [7]) [beats min-1] | MABP (Rattus norvegicus [8]) [mmHg]
1 | 1.93 | 25 | 0.59 |  |  |  |  |  |  | CN(C)/C=N/c1c(Cl)cc(NCc2cccc(F)c2)cc1Cl | 120 | 290 |  | 
2 | 1.15 | 16.8 |  | 0.43 |  |  |  |  |  | COc1ccc(CNc2cc(Cl)c(/N=C/N(C)C)c(Cl)c2)cc1F | 113 | 320 |  | 
3 | 1.9 | 19.3 |  |  |  |  |  |  | 0.48 | CN(C)/C=N/c1c(Cl)cc(NCc2cccc(Br)c2)cc1Cl | 120 | 350 |  | 
4 | 2.04 | 21.3 | 0.5 |  |  |  |  |  |  | CN(C)/C=N/c1c(Cl)cc(NCc2cccc(C(F)(F)F)c2)cc1Cl | 165 | 420 |  | 
5 | 1.4 | 17.5 |  | 0.57 |  |  |  |  |  | COc1cc(CNc2cc(Cl)c(/N=C/N(C)C)c(Cl)c2)cc(OC)c1OC | 138 | 360 |  | 
6 |  |  |  |  | 0.55 | 5.5 | 0.39 |  |  | CN(C)/C=N/c1c(Cl)cc(NCc2ccc(N(C)C)cc2)cc1Cl |  |  | 450 | 171
7 |  |  |  |  | 1.18 | 14 | 0.77 |  |  | CN(C)/C=N/c1c(Cl)cc(NCc2ccc(N(C)C)c(Br)c2)cc1Cl |  |  | 420 | 173
8 |  |  |  |  | 1.86 | 19.3 | 0.45 |  |  | CN(C)/C=N/c1c(Cl)cc(NCc2ccc(N(C)C)cc2Br)cc1Cl |  |  | 280 | 115
9 | 0.47 | 8.3 |  | 0.37 |  |  |  |  |  | COc1ccc(CNc2cc(Cl)c(/N=C/N(C)C)c(Cl)c2)cc1OC | 133 | 410 |  | 

The next lines start with the compound.

Row | SMILES | Diuretic activity [1] [m equiv] | Diuretic activity [2] [mL] | Diuretic activity (Rattus norvegicus [4]) [m equiv] | Diuretic activity (Rattus norvegicus [6]) [m equiv] | Diuretic activity [9] [m equiv] | Diuretic activity [10] [mL] | Diuretic activity (Rattus norvegicus [11]) [m equiv] | Diuretic activity (Rattus norvegicus [12]) [mL] | Diuretic activity (Rattus norvegicus [13]) [m equiv] | MABP (Rattus norvegicus [3]) [mmHg] | HR (Rattus norvegicus [5]) [beats min-1] | HR (Rattus norvegicus [7]) [beats min-1] | MABP (Rattus norvegicus [8]) [mmHg]
10 | CN(C)/C=N/c1c(Cl)cc(NCc2ccc(-c3ccccc3)cc2)cc1Cl | 0.46 | 7.3 | 0.5 |  |  |  |  |  |  | 143 | 400 |  | 
11 | CN(C)/C=N/c1c(Cl)cc(NCc2ccc(N(C)C)cc2F)cc1Cl |  |  |  |  | 2.26 | 23.5 | 0.71 |  |  |  |  | 400 | 155
12 | CN(C)/C=N/c1c(Cl)cc(NCc2ccccc2O)cc1Cl | 0.72 | 12.3 | 0.68 |  |  |  |  |  |  | 150 | 340 |  | 
13 | CC(=O)Nc1ccc(CNc2cc(Cl)c(/N=C/N(C)C)c(Cl)c2)cc1 | 0.66 |  | 0.62 |  |  |  |  | 9.5 |  | 150 | 340 |  | 
14 | CCN(CC)c1ccc(CNc2cc(Cl)c(/N=C/N(C)C)c(Cl)c2)cc1 |  |  |  |  | 2.02 | 21.3 | 0.71 |  |  |  |  | 400 | 153
15 | CN(C)/C=N/c1c(Cl)cc(NCc2cc(Cl)cc(Cl)c2)cc1Cl |  |  |  |  | 1.34 | 13.8 | 0.42 |  |  |  |  | 290 | 139
16 | Clc1cccc(Cl)c1NC1=NCCN1 [CLONIDINE] |  | 16.4 |  |  |  |  |  |  | 0.16 | 102 | 180 | 220 | 113
17 | NS(=O)(=O)c1cc2c(cc1Cl)NCNS2(=O)=O [HYDROCHLOROTHIAZIDE] | 1.63 | 13.2 | 0.65 |  |  |  |  |  |  | 153 | 436 |  | 
